Test results taken from the RNAGym collection of RNA variant scans (doi:10.1002/anie.201605470).

B1: Osa-1-4 twister ribozyme (parent)
chain: CCGCCUAACACUGCCAAUGCCGGUCCCAAGCCCGGAUAAAAGUGGAGGGGGCGG

Variants of: B1
Test: self-cleavage, relative activity (ratio to wild type); higher = more cleavage; co-transcriptional
How it was run: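 Values are relative activity: the fraction cleaved, normalised to wild type. A doped DNA template for a 54-nucleotide twister ribozyme from Oryza sativa had 97 % wild-type base and 1 % of each other base at the 48 positions downstream of the cleavage site. The RNA was transcribed in vitro for 2 h at 37 °C so that it could cleave itself co-transcriptionally, then sequenced deeply, with cleavage status scored from the presence or absence of upstream sequence in reads.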

In order of falling self-cleavage:
1. A10G U43C  0.96
2. C11A C52U  0.9
3. A10G C21U  0.89
4. A10G G44U  0.87
5. A10G U18A  0.85
6. C11A  0.84
7. C11A G42C  0.83
8. A10G G44C  0.81
9. A10G C20U  0.81
10. A10G U43A  0.79
11. A10U U43A  0.79
12. A10G C20A  0.78
13. C11A G42A  0.76
14. C11A C52G  0.74
15. C11A G42U  0.73
16. A10G G44A  0.72
17. C11A C21U  0.71
18. A10G U18C  0.68
19. A10G U18G  0.66
20. C11A C20U  0.66
21. C11A C52A  0.63
22. C11A C20A  0.62
23. A10U U43G  0.59
24. C11A G44C  0.45
25. A10G G53A  0.41
26. C11A C9U  0.4
27. A10G C31U  0.36
28. A10G C33U  0.33
29. A10G C21A  0.33
30. C11A C9A  0.33
31. A10G U43G  0.3
32. A10G G53U  0.22
33. A10G U12A  0.21
34. C11A C26U  0.21
35. A10U G54U  0.21
36. A10G U12G  0.2
37. C11A C33U  0.2
38. C11A G44A  0.19
39. C11A C9G  0.19
40. C11A U12C  0.14
41. C11A C21A  0.14
42. A10G C15U  0.14
43. A10G U12C  0.12
44. C11A C27A  0.12
45. C11A C15A  0.12
46. A10G G23A  0.1
47. A10G C33A  0.1
48. A10G C31G  0.1
49. C11A C15G  0.1
50. C11A C31U  0.09
51. C11A U12G  0.09
52. C11A U12A  0.09
53. A10G C20G  0.09
54. A10G G49U  0.09
55. C11A G44U  0.08
56. C11A C27U  0.08
57. A10G C21G  0.08
58. A10U A17U  0.08
59. A10G G13A  0.08
60. A10U C9G  0.07
61. C11A C32G  0.07
62. A10G C33G  0.07
63. A10G G53C  0.07
64. C11A G49U  0.07
65. C11A C15U  0.07
66. A10U A41U  0.07
67. C11A G23A  0.07
68. C11A G47A  0.07
69. C11A C21G  0.07
70. A10U C52G  0.07
71. A10G G49A  0.07
72. A10G G49C  0.07
73. A10G G30C  0.07
74. A10U A17G  0.07
75. C11A C31G  0.06
76. A10U A16U  0.06
77. A10U A16G  0.06
78. A10U G35A  0.06
79. C11A C32U  0.06
80. C11A C32A  0.06
81. C11A C20G  0.06
82. C11A G45U  0.06
83. C11A G45A  0.06
84. C11A G49A  0.06
85. C11A G49C  0.06
86. C11A C33A  0.06
87. C11A C26A  0.06
88. C11A C26G  0.06
89. C11A G47U  0.06
90. A10U G54A  0.06
91. A10G G23C  0.05
92. A10G G23U  0.05
93. C11A C31A  0.05
94. A10U C9U  0.05
95. A10U  0.05
96. A10G C31A  0.05
97. A10U G22A  0.05
98. A10U G34A  0.05
99. C11A G47C  0.05
100. A10U A8G  0.05
101. A10U U37C  0.05
102. C11A G48A  0.05
103. C11A G48C  0.05
104. C11A G48U  0.05
105. A10U C11U  0.05
106. A10U C52U  0.05
107. A10U G19A  0.05
108. A10G G30U  0.05
109. A10G G30A  0.05
110. A10U C31U  0.05
111. A10U C9A  0.04
112. A10U G51A  0.04
113. A10U G35U  0.04
114. A10U C32G  0.04
115. C11A C27G  0.04
116. C11A G45C  0.04
117. A10U A41G  0.04
118. A10U A41C  0.04
119. C11A C33G  0.04
120. A10U G49A  0.04
121. A10U A8U  0.04
122. A10U U37G  0.04
123. A10U U37A  0.04
124. A10U C11A  0.04
125. A10U C33U  0.04
126. A10U G54C  0.04
127. A10U C52A  0.04
128. A10U A17C  0.04
129. A10U G42A  0.04
130. A10U G42C  0.04
131. A10G G13U  0.04
132. A10U G51U  0.03
133. A10U A16C  0.03
134. A10U U43C  0.03
135. A10U G35C  0.03
136. C11A G23U  0.03
137. C11A G23C  0.03
138. A10U G22U  0.03
139. A10U G34C  0.03
140. A10U G34U  0.03
141. A10U A8C  0.03
142. A10U C11G  0.03
143. A10U A29G  0.03
144. A10U A29U  0.03
145. C11A G30U  0.03
146. C11A G30C  0.03
147. C11A G30A  0.03
148. A10U C31G  0.03
149. A10U G48A  0.02
150. A10U G51C  0.02
151. A10U C32U  0.02
152. A10U G49U  0.02
153. A10U G22C  0.02
154. A10U C33A  0.02
155. A10U G19U  0.02
156. A10U G42U  0.02
157. A10U G48U  0.01
158. A10U G48C  0.01
159. A10U G30C  0.01
160. A10U G30A  0.01
161. A10U G30U  0.01
162. A10U C32A  0.01
163. A10U G49C  0.01
164. A10U A29C  0.01
165. A10U C33G  0.01
166. A10U G19C  0.01
167. A10U C31A  0
